Test results from ChEMBL document CHEMBL1129649, “A novel series of (phenoxyalkyl)imidazoles as potent H3-receptor histamine antagonists” (J Med Chem, 1996).

Experiments:
Mus musculus = assay: In vivo evaluation for effect on brain tele-methylhistamine levels in mice; format: functional
In short: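 Male Swiss mice (18-22 g, groups of at least six) fasted 24 h, then dosed orally as salt suspended in 1% methylcellulose (doses as free base, starting at 10 mg/kg). Cerebral cortex taken 90 min later, homogenized in ice-cold 0.4 M perchloric acid; tele-methylhistamine measured by radioimmunoassay. ED50 calculated relative to maximal level produced by 10 mg/kg thioperamide.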

Histamine H3 receptor = Histamine H3 receptor (Rattus norvegicus, UniProt Q9QYN8); assay: Rat Histamine H3 receptor antagonism determined by [K+] - evoked depolarization-induced release of [3H]histamine from rat cerebral cortex synaptosomes; format: functional, subcellular, Brain
Chain of Histamine H3 receptor (Q9QYN8 whole entry): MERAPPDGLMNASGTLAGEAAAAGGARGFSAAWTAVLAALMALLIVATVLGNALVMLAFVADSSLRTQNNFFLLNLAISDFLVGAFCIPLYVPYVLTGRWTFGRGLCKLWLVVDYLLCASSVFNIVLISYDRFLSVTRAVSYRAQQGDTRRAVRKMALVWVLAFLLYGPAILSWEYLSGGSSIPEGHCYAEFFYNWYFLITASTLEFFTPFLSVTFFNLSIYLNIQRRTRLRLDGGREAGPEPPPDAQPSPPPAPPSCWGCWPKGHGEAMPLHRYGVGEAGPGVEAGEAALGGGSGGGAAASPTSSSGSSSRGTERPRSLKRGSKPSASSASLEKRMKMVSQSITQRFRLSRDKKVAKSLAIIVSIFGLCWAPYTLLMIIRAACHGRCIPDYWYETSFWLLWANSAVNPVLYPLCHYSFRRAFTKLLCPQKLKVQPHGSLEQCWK

Compound	Ki (Histamine H3 receptor)	ED50 (Mus musculus)
CCCc1ccc(OCCc2c[nH]cn2)cc1		1.6 mg/kg
O=[N+]([O-])c1ccc(OCCc2c[nH]cn2)cc1		0.66 mg/kg
N#Cc1ccccc1OCCc1c[nH]cn1		> 10 mg/kg
O=[N+]([O-])c1ccc(NCCc2c[nH]cn2)cc1		10.7 mg/kg
Clc1cc(Cl)cc(OCCc2c[nH]cn2)c1	> 500 nM	> 10 mg/kg
Fc1ccc(OCCCc2cnc[nH]2)cc1	11 nM	4.9 mg/kg
N#Cc1ccc(OCCCc2c[nH]cn2)cc1		0.54 mg/kg
O=[N+]([O-])c1ccc(CSCc2c[nH]cn2)cc1		> 10 mg/kg
O=C(c1ccc(OCCc2cnc[nH]2)cc1)N1CCCCC1	338 nM	> 10 mg/kg
S=C(NC1CCCCC1)N1CCC(c2cnc[nH]2)CC1 [THIOPERAMIDE]		1 mg/kg
CCOC(=O)c1ccc(OCCc2c[nH]cn2)cc1	6 nM	> 10 mg/kg
O=[N+]([O-])c1ccc(SCCc2c[nH]cn2)nc1		2.6 mg/kg
c1ccc2cc(OCCc3c[nH]cn3)ccc2c1		1.5 mg/kg
COC(=O)c1ccc(OCCc2c[nH]cn2)cc1	5.1 nM	> 3 mg/kg
Cc1ccc(OCCc2c[nH]cn2)cc1		2.3 mg/kg
FC(F)(F)c1ccc(OCCCc2c[nH]cn2)cc1		0.6 mg/kg
CC(=O)c1ccc(OCCc2c[nH]cn2)cc1		3.2 mg/kg
N#Cc1ccc(OCCc2c[nH]cn2)cc1		1.2 mg/kg

The next lines start with results.

Ki (Histamine H3 receptor)	Compound	ED50 (Mus musculus)
137 nM	c1ccc2c(OCCc3c[nH]cn3)cccc2c1	3.4 mg/kg
80 nM	CCc1ccc(OCCc2cnc[nH]2)cc1	> 10 mg/kg
29 nM	O=[N+]([O-])c1ccc(NCCc2c[nH]cn2)nc1	
39 nM	N#Cc1cccc(OCCc2c[nH]cn2)c1	2.9 mg/kg
> 500 nM	Fc1c(F)c(F)c(OCCc2c[nH]cn2)c(F)c1F	10 mg/kg
38 nM	COc1ccc(OCCc2cnc[nH]2)cc1	2.9 mg/kg
24 nM	Brc1ccc(OCCc2c[nH]cn2)cc1	2.9 mg/kg
54 nM	O=C(c1ccccc1)c1ccc(OCCc2c[nH]cn2)cc1	2.6 mg/kg
68 nM	FC(F)(F)c1ccc(OCCc2cnc[nH]2)cc1	> 10 mg/kg
9 nM	O=[N+]([O-])c1ccc(SCCc2c[nH]cn2)cc1	2.7 mg/kg
12 nM	O=[N+]([O-])c1cccc(OCCc2c[nH]cn2)c1	0.9 mg/kg
3.7 nM	CCC(=O)c1ccc(OCCc2cnc[nH]2)cc1	0.95 mg/kg
21 nM	Clc1ccc(OCCc2c[nH]cn2)cc1	0.78 mg/kg
